Measured values as given in ChEMBL document CHEMBL1155469, “Peptide nucleic acids conjugated to short basic peptides show improved pharmacokinetics and antisense activity in adipose tissue” (J Med Chem, 2010).
The source made the active and inactive calls.

Assays:
[1] = test system: Mus musculus; assay: Toxicity in Balb/C mouse assessed as change in serum triglyceride levels at 40 mg/kg, ip administered thrice a week for 2 weeks measured 48 hrs after last dose; assay type: organism-based; set-up: dose 40 mg/kg, route intraperitoneal; settings: in vivo
Method in brief: (§1)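 Male Balb/c mice, 6–8 wk, n=4/group, received compound i.p. in PBS (10 ul/g) 3x/wk for 2 wk. Body weight was monitored throughout. At 48 h after the last dose, mice were anesthetized with isoflurane and bled by cardiac puncture. Serum AST, ALT, BUN, bilirubin, glucose and triglycerides were compared with the saline group. ALT rise below 2x normal was counted as absent.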

[2] = test system: Mus musculus; assay: Toxicity in Balb/C mouse assessed as change in serum bilirubin levels at 40 mg/kg, ip administered thrice a week for 2 weeks measured 48 hrs after last dose; assay type: organism-based; set-up: dose 40 mg/kg, route intraperitoneal; settings: in vivo; method in brief: as §1
[3] = test system: Mus musculus; assay: Toxicity in Balb/C mouse assessed as change in blood urea nitrogen levels at 40 mg/kg, ip administered thrice a week for 2 weeks measured 48 hrs after last dose; assay type: organism-based; set-up: dose 40 mg/kg, route intraperitoneal; settings: in vivo; method in brief: as §1
[4] = test system: BCL1; assay: Inhibition of PTEN expression in mouse BCL1 cells after 62 hrs by Western blotting; assay type: functional, cell-based; settings: BCL1, 62 h
Method in brief: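 BCL1 cells were grown in DMEM with 10% FBS at 37 °C, 5% CO2. Compound was delivered to 2×10^6 cells by electroporation (200 V, 1000 uF, 13 ohms), and cells were harvested 62 h later. Western blot of RIPA lysates used rabbit anti-PTEN and anti-CD40 (1:1000) with HRP secondary and ECL detection. PTEN was normalized to CD40. n=3, mean ± SD.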

[5] = test system: Mus musculus; assay: Toxicity in Balb/C mouse assessed as change in serum glucose levels at 40 mg/kg, ip administered thrice a week for 2 weeks measured 48 hrs after last dose; assay type: organism-based; set-up: dose 40 mg/kg, route intraperitoneal; settings: in vivo; method in brief: as §1
[6] = test system: Mus musculus; assay: Inhibition of PTEN expression in Balb/C mouse liver at 40 mg/kg, ip administered thrice a week for 2 weeks measured 48 hrs after last dose by Western blot analysis; assay type: functional, organism-based; set-up: dose 40 mg/kg
Method in brief: (§2)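 Male Balb/c mice, 6–8 wk, n=4/group, dosed i.p. in PBS 3x/wk for 2 wk and killed 48 h after the last dose. Tissue was homogenized in RIPA buffer with protease inhibitors, and protein was measured by Lowry assay. Lysates were run on 10% PAGE and blotted to PVDF. Blots were probed with rabbit anti-PTEN (1:1000) and HRP anti-rabbit (1:2500), with ECL detection.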

[7] = test system: Mus musculus; assay: Toxicity in Balb/C mouse assessed as change in serum ALT levels at 40 mg/kg, ip administered thrice a week for 2 weeks measured 48 hrs after last dose; assay type: organism-based; set-up: dose 40 mg/kg, route intraperitoneal; settings: in vivo; method in brief: as §1
[8] = test system: Mus musculus; assay: Toxicity in Balb/C mouse assessed as change in body weight at 40 mg/kg, ip administered thrice a week for 2 weeks measured 48 hrs after last dose; assay type: organism-based; set-up: dose 40 mg/kg, route intraperitoneal; settings: in vivo; method in brief: as §1
[9] = test system: Mus musculus; assay: Toxicity in Balb/C mouse assessed as change in serum AST levels at 40 mg/kg, ip administered thrice a week for 2 weeks measured 48 hrs after last dose; assay type: organism-based; set-up: dose 40 mg/kg, route intraperitoneal; settings: in vivo; method in brief: as §1
[10] = test system: Mus musculus; assay: Inhibition of PTEN expression in Balb/C mouse kidney at 40 mg/kg, ip administered thrice a week for 2 weeks measured 48 hrs after last dose by Western blot analysis; assay type: functional, organism-based; set-up: dose 40 mg/kg; method in brief: as §2
[11] = test system: BCL1; assay: Inhibition of CD40 protein expression in mouse BCL1 cells after 62 hrs by Western blotting; assay type: functional, cell-based; settings: BCL1, 62 h
[12] = test system: Mus musculus; assay: Inhibition of IR expression in Balb/C mouse kidney assessed as reduction in IR-B transcript at 1.5 umol/kg, ip administered thrice a week for 2 weeks measured 48 hrs after last dose […]; assay type: functional, organism-based
Method in brief: (§3)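 Male Balb/c mice, n=4 per group, dosed i.p. in PBS and sacrificed 48 h after last dose. Liver, kidney and adipose tissue homogenised at once in 4 M guanidine isothiocyanate, 25 mM EDTA, 50 mM Tris-HCl pH 6. RNA purified on columns and run by fluorescence-based quantitative RT-PCR. Target transcript levels normalised to cyclophilin A and expressed relative to saline-treated controls.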

[13] = test system: Mus musculus; assay: Acute toxicity in Balb/C mouse assessed as reduction in body weight at 1.5 to 6.0 umol/kg, ip administered thrice a week for 2 weeks measured 48 hrs after last dose; assay type: organism-based; settings: in vivo
Method in brief: (§4)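 Male Balb/c mice aged 6–8 weeks, n=4 per group, dosed i.p. with compound suspended in PBS and filter sterilized, 10 ul/g body weight. Body weight tracked throughout the live phase. Under isoflurane anaesthesia, terminal cardiac-puncture bleed; serum taken for transaminases and other chemistries. Sacrifice by cervical dislocation 48 h after last dose, with liver and spleen weighed at necropsy. Kidneys examined by histopathology.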

[14] = test system: Mus musculus; assay: Inhibition of IR expression in Balb/C mouse liver assessed as upregulation of IR-A transcript at 1.5 umol/kg, ip administered thrice a week for 2 weeks measured 48 hrs after last dose by quantitative RT-PCR analysis
[15] = test system: Mus musculus; assay: Inhibition of IR expression in Balb/C mouse kidney assessed as upregulation of IR-A transcript at 1.5 umol/kg, ip administered thrice a week for 2 weeks measured 48 hrs after last dose […]; assay type: functional, organism-based; method in brief: as §3
[16] = test system: Mus musculus; assay: Inhibition of IR expression in Balb/C mouse kidney assessed as reduction in IR-B transcript at 6.0 umol/kg, ip administered thrice a week for 2 weeks measured 48 hrs after last dose […]; assay type: functional, organism-based; method in brief: as §3
[17] = test system: Mus musculus; assay: Inhibition of IR expression in Balb/C mouse kidney assessed as upregulation of IR-A transcript at 6.0 umol/kg, ip administered thrice a week for 2 weeks measured 48 hrs after last dose […]; assay type: functional, organism-based; method in brief: as §3
[18] = test system: Mus musculus; assay: Acute toxicity in Balb/C mouse assessed as change in plasma chemistry at 1.5 to 6.0 umol/kg, ip administered thrice a week for 2 weeks measured 48 hrs after last dose; assay type: organism-based; settings: in vivo; method in brief: as §4
[19] = test system: Mus musculus; assay: Inhibition of IR expression in Balb/C mouse liver assessed as upregulation of IR-A transcript at 6.0 umol/kg, ip administered thrice a week for 2 weeks measured 48 hrs after last dose by quantitative RT-PCR analysis
[20] = test system: Mus musculus; assay: Inhibition of IR expression in Balb/C mouse adipose tissue assessed as reduction in IR-B transcript at 6.0 umol/kg, ip administered thrice a week for 2 weeks measured 48 hrs after last dose […]; assay type: functional; method in brief: as §3
[21] = test system: Mus musculus; assay: Inhibition of IR expression in Balb/C mouse liver assessed as reduction in IR-B transcript at 6.0 umol/kg, ip administered thrice a week for 2 weeks measured 48 hrs after last dose […]; assay type: functional, organism-based; method in brief: as §3
[22] = test system: Mus musculus; assay: Acute toxicity in Balb/C mouse assessed as change in liver weight at 1.5 to 6.0 umol/kg, ip administered thrice a week for 2 weeks measured 48 hrs after last dose; assay type: organism-based; settings: in vivo; method in brief: as §4
[23] = test system: Mus musculus; assay: Acute toxicity in Balb/C mouse assessed as change in spleen weight at 1.5 to 6.0 umol/kg, ip administered thrice a week for 2 weeks measured 48 hrs after last dose; assay type: organism-based; settings: in vivo; method in brief: as §4
[24] = test system: Mus musculus; assay: Inhibition of IR expression in Balb/C mouse adipose tissue assessed as upregulation of IR-A transcript at 6.0 umol/kg, ip administered thrice a week for 2 weeks measured 48 hrs after last dose by […]; assay type: functional; method in brief: as §3

COCCO[C@@H]1[C@H](OP(=O)(S)OC[C@H]2O[C@@H](n3cc(C)c(=O)[nH]c3=O)C[C@@H]2OP(=O)(S)OC[C@H]2O[C@@H](n3ccc(N)nc3=O)[C@H](OCCOC)[C@@H]2OP(=O)(S)OC[C@H]2O[C@@H](n3cnc4c(N)ncnc43)[C@H](OCCOC)[C@@H]2OP(=O)(S)OC[C@H]2O[C@@H](n3cnc4c(=O)[nH]c(N)nc43)[C@H](OCCOC)[C@@H]2OP(=O)(S)OC[C@H]2O[C@@H](n3ccc(N)nc3=O)[C@H](OCCOC)[C@@H]2OP(=O)(S)OC[C@H]2O[C@@H](n3cnc4c(N)ncnc43)[C@H](OCCOC)[C@@H]2OP(=O)(S)OC[C@H]2O[C@@H](n3ccc(N)nc3=O)[C@H](OCCOC)[C@@H]2OP(=O)(S)OC[C@H]2O[C@@H](n3cnc4c(N)ncnc43)[C@H](OCCOC)[C@@H]2OP(=O)(S)OC[C@H]2O[C@@H](n3cc(C)c(=O)[nH]c3=O)C[C@@H]2OP(=O)(S)OC[C@H]2O[C@@H](n3ccc(N)nc3=O)[C@H](OCCOC)[C@@H]2OP(=O)(S)OC[C@H]2O[C@@H](n3cc(C)c(=O)[nH]c3=O)C[C@@H]2OP(=O)(S)OC[C@H]2O[C@@H](n3cnc4c(N)ncnc43)[C@H](OCCOC)[C@@H]2OP(=O)(S)OC[C@H]2O[C@@H](n3ccc(N)nc3=O)[C@H](OCCOC)[C@@H]2OP(=O)(S)OC[C@H]2O[C@@H](n3cnc4c(N)ncnc43)[C@H](OCCOC)[C@@H]2OP(=O)(S)OC[C@H]2O[C@@H](n3cnc4c(N)ncnc43)[C@H](OCCOC)[C@@H]2OP(=O)(S)OC[C@H]2O[C@@H](n3cnc4c(=O)[nH]c(N)nc43)[C@H](OCCOC)[C@@H]2OP(=O)(S)OC[C@H]2O[C@@H](n3cnc4c(N)ncnc43)[C@H](OCCOC)[C@@H]2OP(=O)(S)OC[C@H]2O[C@@H](n3cnc4c(N)ncnc43)[C@H](OCCOC)[C@@H]2OP(=O)(S)OC[C@H]2O[C@@H](n3cnc4c(N)ncnc43)[C@H](OCCOC)[C@@H]2O)[C@@H](CO)O[C@H]1n1ccc(N)nc1=O (some centres undefined)
inactive: inhibition [6] | inhibition [10]
Non-toxic: Activity [1] | Activity [2] | Activity [3] | Activity [5] | Activity [7] | Activity [8] | Activity [9]
1000 nM: IC50 [4]

Cc1cn(CC(=O)N(CCNC(=O)CN(CCNC(=O)CN(CCNC(=O)CN(CCNC(=O)CN(CCNC(=O)CN(CCNC(=O)CN(CCNC(=O)CN(CCNC(=O)CN(CCNC(=O)CN(CCNC(=O)CN(CCNC(=O)CN(CCN)C(=O)Cn2ccc(N)nc2=O)C(=O)Cn2cnc3c(N)ncnc32)C(=O)Cn2ccc(N)nc2=O)C(=O)Cn2cnc3c(N)ncnc32)C(=O)Cn2cnc3c(=O)[nH]c(N)nc32)C(=O)Cn2cnc3c(N)ncnc32)C(=O)Cn2cc(C)c(=O)[nH]c2=O)C(=O)Cn2cnc3c(=O)[nH]c(N)nc32)C(=O)Cn2cnc3c(N)ncnc32)C(=O)Cn2ccc(N)nc2=O)C(=O)Cn2cnc3c(N)ncnc32)CC(=O)NCCN(CC(=O)NCCN(CC(=O)NCCN(CC(=O)N[C@@H](CCCCN)C(N)=O)C(=O)Cn2cnc3c(=O)[nH]c(N)nc32)C(=O)Cn2cnc3c(N)ncnc32)C(=O)Cn2cc(C)c(=O)[nH]c2=O)c(=O)[nH]c1=O
900 nM: IC50 [11]

COCCO[C@@H]1[C@H](OP(=O)(S)OC[C@H]2O[C@@H](n3cnc4c(N)ncnc43)[C@H](OCCOC)[C@@H]2O)[C@@H](COP(=O)(S)O[C@H]2[C@@H](OCCOC)[C@H](n3ccc(N)nc3=O)O[C@@H]2COP(=O)(S)O[C@H]2[C@@H](OCCOC)[C@H](n3cnc4c(N)ncnc43)O[C@@H]2COP(=O)(S)O[C@H]2[C@@H](OCCOC)[C@H](n3ccc(N)nc3=O)O[C@@H]2COP(=O)(S)O[C@H]2[C@@H](OCCOC)[C@H](n3cnc4c(=O)[nH]c(N)nc43)O[C@@H]2COP(=O)(S)O[C@H]2[C@@H](OCCOC)[C@H](n3cnc4c(=O)[nH]c(N)nc43)O[C@@H]2COP(=O)(S)O[C@H]2[C@@H](OCCOC)[C@H](n3ccc(N)nc3=O)O[C@@H]2COP(=O)(S)O[C@H]2C[C@H](n3cc(C)c(=O)[nH]c3=O)O[C@@H]2COP(=O)(S)O[C@H]2[C@@H](OCCOC)[C@H](n3ccc(N)nc3=O)O[C@@H]2COP(=O)(S)O[C@H]2[C@@H](OCCOC)[C@H](n3ccc(N)nc3=O)O[C@@H]2COP(=O)(S)O[C@H]2C[C@H](n3cc(C)c(=O)[nH]c3=O)O[C@@H]2COP(=O)(S)O[C@H]2[C@@H](OCCOC)[C@H](n3cnc4c(=O)[nH]c(N)nc43)O[C@@H]2COP(=O)(S)O[C@H]2C[C@H](n3cc(C)c(=O)[nH]c3=O)O[C@@H]2COP(=O)(S)O[C@H]2[C@@H](OCCOC)[C@H](n3ccc(N)nc3=O)O[C@@H]2COP(=O)(S)O[C@H]2[C@@H](OCCOC)[C@H](n3cnc4c(N)ncnc43)O[C@@H]2COP(=O)(S)O[C@H]2C[C@H](n3cc(C)c(=O)[nH]c3=O)O[C@@H]2COP(=O)(S)O[C@H]2[C@@H](OCCOC)[C@H](n3ccc(N)nc3=O)O[C@@H]2COP(=O)(S)O[C@H]2[C@@H](OCCOC)[C@H](n3ccc(N)nc3=O)O[C@@H]2COP(=O)(S)O[C@H]2[C@@H](OCCOC)[C@H](n3cnc4c(N)ncnc43)O[C@@H]2CO)O[C@H]1n1ccc(N)nc1=O (some centres undefined)
Non-toxic: Activity [13] | Activity [18] | Activity [22] | Activity [23]
inactive: Activity [12] | Activity [16]
active: Activity [14] | Activity [15] | Activity [17] | Activity [19] | Activity [20] | Activity [21] | Activity [24]
